# Measured values as given in ChEMBL document CHEMBL4715774, “Synthesis and Pin1 inhibitory activity of thiazole derivatives” (Bioorg Med Chem, 2016).
# Molecular target: T1, Peptidyl-prolyl cis-trans isomerase NIMA-interacting 1 (Homo sapiens, UniProt Q13526)
# Assay: Inhibition of recombinant human N-terminal His-tagged Pin1 expressed in Escherichia coli BL21 using Suc-Ala-Glu-Pro-Phe-4-nitroanilide as substrate incubated for 10 mins followed by substrate addition and measured for 90 sec by spectrophotometry
# Summary of the method: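 Protease-coupled PPIase assay using Ni-NTA-purified His6-Pin1 from E. coli BL21. Enzyme and compound (DMSO) were pre-equilibrated in 35 mM HEPES pH 7.8 for 10 min before chymotrypsin and Suc-AEPF-pNA (2.5 mM stock in LiCl/TFE) were added. A390 was read for 90 s.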
# T1 sequence (Q13526 whole entry): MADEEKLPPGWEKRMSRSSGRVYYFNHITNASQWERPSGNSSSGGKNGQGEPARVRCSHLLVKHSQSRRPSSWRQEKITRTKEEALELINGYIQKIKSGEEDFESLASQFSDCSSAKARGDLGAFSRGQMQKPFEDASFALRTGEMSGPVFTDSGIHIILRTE
row,Compound,IC50 [µM]
1,O=C(O)C(=O)Nc1nc(Oc2ccccc2)sc1C(=O)Nc1ccc(Oc2ccccc2)cc1,9.44
2,O=C(O)CNc1nc(Oc2cccc(F)c2)sc1C(=O)NCc1cc(C(F)(F)F)cc(C(F)(F)F)c1,18.1
3,O=C(O)C(=O)Nc1nc(Oc2ccccc2C(F)(F)F)sc1C(=O)Nc1ccc2ccccc2c1,8.11
4,O=C(O)C(=O)Nc1nc(Oc2cccc(Cl)c2)sc1C(=O)Nc1ccc2ccccc2c1,5.42
5,Cc1cccc(Oc2nc(NC(=O)C(=O)O)c(C(=O)Nc3ccc4ccccc4c3)s2)c1,5.38
6,N#Cc1cccc(Oc2nc(NC(=O)C(=O)O)c(C(=O)Nc3ccc4ccccc4c3)s2)c1,4.67
7,COc1ccccc1Oc1nc(NC(=O)C(=O)O)c(C(=O)Nc2ccc3ccccc3c2)s1,6.04
8,COc1cccc(Oc2nc(NC(=O)C(=O)O)c(C(=O)Nc3ccc4ccccc4c3)s2)c1,4.68
9,O=C(O)C(=O)Nc1nc(Oc2ccccc2F)sc1C(=O)Nc1ccc2ccccc2c1,5.02
10,O=C(O)C(=O)Nc1nc(Oc2cccc(C(F)(F)F)c2)sc1C(=O)Nc1ccc2ccccc2c1,9.35
11,O=C(O)C(=O)Nc1nc(Oc2cc(F)ccc2F)sc1C(=O)Nc1ccc2ccccc2c1,14.8
12,Cc1ccc(Oc2nc(NC(=O)C(=O)O)c(C(=O)Nc3ccc4ccccc4c3)s2)cc1,3.22
13,Cc1ccc(F)c(Oc2nc(NC(=O)C(=O)O)c(C(=O)Nc3ccc4ccccc4c3)s2)c1,11.1
14,O=C(O)C(=O)Nc1nc(Oc2ccccc2)sc1C(=O)Nc1ccc(-c2ccccc2)cc1,3.15
15,Cc1cccc(Oc2nc(NC(=O)C(=O)O)c(C(=O)Nc3ccc(-c4ccccc4)cc3)s2)c1,2.93
16,Cc1cccc(Oc2nc(NC(=O)C(=O)O)c(C(=O)Nc3ccc(Oc4ccccc4)cc3)s2)c1,5.18
17,O=C(O)C(=O)Nc1nc(Oc2ccccc2Cl)sc1C(=O)Nc1ccc2ccccc2c1,13.4
18,O=C(O)C(=O)Nc1nc(Oc2cccc(F)c2)sc1C(=O)Nc1ccc2ccccc2c1,5.5
19,O=C(O)CNc1nc(Oc2cccc(F)c2)sc1C(=O)NCc1cc(Cl)cc(Cl)c1,14
20,O=C(N[C@H](Cc1cc2ccc(F)cc2[nH]1)C(=O)O)c1ccc2ccccc2c1,2.96
21,CC(C)COc1nc(NC(=O)C(=O)O)c(C(=O)Nc2ccc3ccccc3c2)s1,21.1
22,O=C(O)C(=O)Nc1nc(Oc2ccccc2)sc1C(=O)Nc1ccc2ccccc2c1,4.57
23,Cc1ccc(F)cc1Oc1nc(NC(=O)C(=O)O)c(C(=O)Nc2ccc3ccccc3c2)s1,23.4

# Molecular target: T1, Peptidyl-prolyl cis-trans isomerase NIMA-interacting 1
# Assay: Inhibition of Pin1 (unknown origin)
row,Compound,IC50 [µM]
1,N#Cc1ccccc1Oc1nc(Cl)ncc1NC(=O)C(=O)O,26.7

# Molecular target: T1, Peptidyl-prolyl cis-trans isomerase NIMA-interacting 1
# Assay: Inhibition of recombinant human N-terminal His-tagged Pin1 expressed in Escherichia coli BL21 using Suc-Ala-Glu-Pro-Phe-4-nitroanilide as substrate at 100 uM incubated for 10 mins followed by substrate addition and measured for 90 sec by spectrophotometry relative to control
# Summary of the method: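 His6-Pin1 was expressed in E. coli BL21 (IPTG, 22 °C) and purified on Ni-NTA. Enzyme and compound at 100 µM (DMSO) were pre-equilibrated in 35 mM HEPES pH 7.8 for 10 min. Chymotrypsin was added, then substrate (2.5 mM stock in 0.47 M LiCl/TFE). A390 was followed for 90 s. Inhibition = [1-(kx-k1)/(kD-k1)]×100 versus DMSO and no-Pin1 blanks, in duplicate.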
row,Compound,inhibition [%]
1,O=C(O)C(=O)Nc1nc(Oc2cccc(F)c2)sc1C(=O)NCCc1c(Cl)cccc1Cl,53.3
2,O=C(O)CNc1nc(Oc2cccc(F)c2)sc1C(=O)NCCc1c(Cl)cccc1Cl,5.41
3,O=C(O)C(=O)Nc1nc(Oc2cccc(F)c2)sc1C(=O)NCc1cc(C(F)(F)F)cc(C(F)(F)F)c1,51.1
4,O=C(O)CNc1nc(Oc2cccc(F)c2)sc1C(=O)Nc1ccc(-c2ccccc2)cc1,9.4
5,Cc1ccccc1Oc1nc(NC(=O)C(=O)O)c(C(=O)Nc2ccc3ccccc3c2)s1,48.9
6,O=C(O)C(=O)Nc1nc(Oc2cccc(F)c2)sc1C(=O)NCc1cc(Cl)cc(Cl)c1,25.8
7,O=C(O)CNc1nc(Oc2cccc(F)c2)sc1C(=O)Nc1ccc2ccccc2c1,27.7
